Assay results as given in ChEMBL document CHEMBL5724801, “EUbOPEN Chemogenomics Library - Multiplex” (2024).
Values joined by “and” are separate entries in the source; they are usually repeats but may differ in a detail not shown here. Identical values can stand only once.

Tested on: HEK-293T
Experiment: Multiplex assay against HEK293T
Type: toxicity, cell-based
Conditions: human
How it was run: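 Compound was added to live cells that had been stained at seeding with Hoechst33342, BioTracker Green Microtubule Cytoskeleton Dye, MitoTracker Red and Annexin V Alexa Fluor 680, and imaging followed on a CQ1 microscope at 37°C and 5% CO2. CellPathfinder machine-learning gating divided cells into Hoechst high-intensity objects or normal cells, normal cells into healthy, pyknosed or fragmented nuclei, and pyknosed cells into mitotic or apoptotic. Tubulin, mitochondrial-mass and membrane-permeability phenotypes are per cents of healthy-nucleus cells.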

[1] = 12 h, 1 µM, compound concentration 1 uM
[2] = 12 h, 10 µM, compound concentration 10 uM
[3] = 24 h, 1 µM, compound concentration 1 uM
[4] = 24 h, 10 µM, compound concentration 10 uM
[5] = 48 h, 1 µM, compound concentration 1 uM
[6] = 48 h, 10 µM, compound concentration 10 uM

CC(C)(c1ccc(O)cc1)c1ccc(O)cc1 [BISPHENOL A]
Population Apoptotic (%) [1]: 8.05% and 13.14% | Population Fragmented Nuclei (%) [1]: 5.16% and 3.01% | Population Hoechst High Intensity Objects (%) [1]: 0% and 0.6% | Population Membrane Permeable-Phenotype (%) [1]: 0% and 4.17% | Population Mitochondria Different-Phenotype (%) [1]: 34.18% and 33.33% | Population Mitotic Cells (%) [1]: 91.95% and 86.86% | Population Normal (%) [1]: 100% and 99.4% | Population Pyknosed Nuclei (%) [1]: 36.61% and 82.53% | Total Cell Count [1]: 407 and 167 | Population Apoptotic (%) [2]: 10.57% and 14.78% | Population Fragmented Nuclei (%) [2]: 4.23% and 2.74% | Population Hoechst High Intensity Objects (%) [2]: 1.19% and 0.68% | Population Membrane Permeable-Phenotype (%) [2]: 0% | Population Mitochondria Different-Phenotype (%) [2]: 37.63% and 18.52% | Population Mitotic Cells (%) [2]: 89.43% and 85.22% | Population Normal (%) [2]: 98.81% and 99.32% | Population Pyknosed Nuclei (%) [2]: 37.16% and 78.77% | Total Cell Count [2]: 335 and 147 | Population Apoptotic (%) [3]: 12.93% and 13.39% | Population Fragmented Nuclei (%) [3]: 1.95% and 0.56% | Population Healthy Nuclei (%) [3]: 77.52% and 28.89% | Population Hoechst High Intensity Objects (%) [3]: 0.18% and 0% | Population Membrane Permeable-Phenotype (%) [3]: 1.6% and 1.92% | Population Mitochondria Different-Phenotype (%) [3]: 13.7% and 15.38% | Population Mitotic Cells (%) [3]: 87.07% and 86.61% | Population Normal (%) [3]: 99.82% and 100% | Population Tubulin-Different-Phenotype (%) [3]: 9.82% and 13.46% | Population Apoptotic (%) [4]: 12.5% and 15.52% | Population Fragmented Nuclei (%) [4]: 2.67% and 1.71% | Population Healthy Nuclei (%) [4]: 74.28% and 32% | Population Hoechst High Intensity Objects (%) [4]: 0% | Population Membrane Permeable-Phenotype (%) [4]: 1.11% and 0% | Population Mitochondria Different-Phenotype (%) [4]: 19.11% and 16.07% | Population Mitotic Cells (%) [4]: 87.5% and 84.48% | Population Normal (%) [4]: 100% | Population Pyknosed Nuclei (%) [4]: 23.05% and 66.29% | Total Cell Count [4]: 486 and 175 | Population Apoptotic (%) [5]: 8.33% and 18.95% | Population Fragmented Nuclei (%) [5]: 3.14% and 0% | Population Healthy Nuclei (%) [5]: 87.89% and 52.74% | Population Hoechst High Intensity Objects (%) [5]: 0.07% and 0.99% | Population Membrane Permeable-Phenotype (%) [5]: 5.87% and 1.89% | Population Mitotic Cells (%) [5]: 91.67% and 81.05% | Population Normal (%) [5]: 99.93% and 99.01% | Population Fragmented Nuclei (%) [6]: 3.13% and 2.41% | Population Healthy Nuclei (%) [6]: 86.33% and 68.67% | Population Hoechst High Intensity Objects (%) [6]: 0% and 2.35% | Population Membrane Permeable-Phenotype (%) [6]: 4.42% and 1.75% | Population Mitochondria Different-Phenotype (%) [6]: 9.82% and 14.62% | Population Mitotic Cells (%) [6]: 95.65% and 84.72% | Population Normal (%) [6]: 100% and 97.65% | Population Pyknosed Nuclei (%) [6]: 10.54% and 28.92%

O=C(O)CCC/C=C\CC1C(O)CC(O)C1/C=C/C(O)COc1cccc(Cl)c1 (stereo not drawn) [CLOPROSTENOL]
Population Apoptotic (%) [1]: 31% and 40% | Population Fragmented Nuclei (%) [1]: 7% and 6% | Population Healthy Nuclei (%) [1]: 81% and 80% | Population Hoechst High Intensity Objects (%) [1]: 9% and 7% | Population Membrane Permeable-Phenotype (%) [1]: 0% | Population Mitochondria Different-Phenotype (%) [1]: 44% and 56% | Population Mitotic Cells (%) [1]: 68% and 59% | Population Normal (%) [1]: 90% and 92% | Population Pyknosed Nuclei (%) [1]: 10% and 13% | Population Tubulin-Different-Phenotype (%) [1]: 35% and 23% | Total Cell Count [1]: 458 and 341 | Population Apoptotic (%) [2]: 45% and 51% | Population Fragmented Nuclei (%) [2]: 7% and 8% | Population Healthy Nuclei (%) [2]: 77% | Population Hoechst High Intensity Objects (%) [2]: 6% and 13% | Population Membrane Permeable-Phenotype (%) [2]: 0% | Population Mitochondria Different-Phenotype (%) [2]: 63% and 68% | Population Mitotic Cells (%) [2]: 54% and 48% | Population Normal (%) [2]: 93% and 86% | Population Pyknosed Nuclei (%) [2]: 14% | Population Tubulin-Different-Phenotype (%) [2]: 41% and 37% | Total Cell Count [2]: 395 and 357 | Population Apoptotic (%) [3]: 22% and 34% | Population Fragmented Nuclei (%) [3]: 11% and 7% | Population Healthy Nuclei (%) [3]: 76% and 83% | Population Hoechst High Intensity Objects (%) [3]: 7% and 5% | Population Membrane Permeable-Phenotype (%) [3]: 1% and 0% | Population Mitochondria Different-Phenotype (%) [3]: 25% and 37% | Population Mitotic Cells (%) [3]: 77% and 65% | Population Normal (%) [3]: 92% and 94% | Population Pyknosed Nuclei (%) [3]: 11% and 9% | Population Tubulin-Different-Phenotype (%) [3]: 28% and 16% | Total Cell Count [3]: 612 and 477 | Population Apoptotic (%) [4]: 46% | Population Fragmented Nuclei (%) [4]: 10% and 12% | Population Healthy Nuclei (%) [4]: 78% | Population Hoechst High Intensity Objects (%) [4]: 7% and 11% | Population Membrane Permeable-Phenotype (%) [4]: 0% | Population Mitochondria Different-Phenotype (%) [4]: 46% and 55% | Population Mitotic Cells (%) [4]: 54% and 53% | Population Normal (%) [4]: 92% and 88% | Population Pyknosed Nuclei (%) [4]: 10% and 9% | Population Tubulin-Different-Phenotype (%) [4]: 35% and 31% | Total Cell Count [4]: 490 and 483 | Population Apoptotic (%) [5]: 20% and 28% | Population Fragmented Nuclei (%) [5]: 15% and 13% | Population Healthy Nuclei (%) [5]: 77% and 81% | Population Hoechst High Intensity Objects (%) [5]: 4% and 5% | Population Membrane Permeable-Phenotype (%) [5]: 1% | Population Mitochondria Different-Phenotype (%) [5]: 15% and 20% | Population Mitotic Cells (%) [5]: 79% and 71% | Population Normal (%) [5]: 95% and 94% | Population Pyknosed Nuclei (%) [5]: 6% and 5% | Population Tubulin-Different-Phenotype (%) [5]: 15% and 11% | Total Cell Count [5]: 956 and 703 | Population Apoptotic (%) [6]: 33% and 25% | Population Fragmented Nuclei (%) [6]: 16% and 18% | Population Healthy Nuclei (%) [6]: 76% and 75% | Population Hoechst High Intensity Objects (%) [6]: 7% and 6% | Population Membrane Permeable-Phenotype (%) [6]: 0% and 1% | Population Mitochondria Different-Phenotype (%) [6]: 32% and 25% | Population Mitotic Cells (%) [6]: 66% and 74% | Population Normal (%) [6]: 92% and 93% | Population Pyknosed Nuclei (%) [6]: 6% and 5% | Population Tubulin-Different-Phenotype (%) [6]: 18% | Total Cell Count [6]: 659 and 731
